14-3-3 Bad PPI: disrupts binding of bovine 14-3-3 zeta to phospho-Bad peptide | TR-FRET 14-3-3zeta/Dy647-pBad peptide displacement, 1 h | P63103 | inhibition, % at 21.7 µM | 0.71% of 220,000 active;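 active = inhibition above about 70%, limit read from the data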
Hck-Nef inh: inhibitors of human Hck kinase activated by Nef. P08631. Recombinant Hck-YEEI plus Nef, Z-Lyte FRET kinase assay. inhibition, % at 20 µM. 0.68% of 220,000 active. AID 463187;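 active = Hck-Nef kinase inhibition above about 50%, limit read from the data; inactive = inhibition below that limit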
Target sequence (P08631 whole entry, looked up): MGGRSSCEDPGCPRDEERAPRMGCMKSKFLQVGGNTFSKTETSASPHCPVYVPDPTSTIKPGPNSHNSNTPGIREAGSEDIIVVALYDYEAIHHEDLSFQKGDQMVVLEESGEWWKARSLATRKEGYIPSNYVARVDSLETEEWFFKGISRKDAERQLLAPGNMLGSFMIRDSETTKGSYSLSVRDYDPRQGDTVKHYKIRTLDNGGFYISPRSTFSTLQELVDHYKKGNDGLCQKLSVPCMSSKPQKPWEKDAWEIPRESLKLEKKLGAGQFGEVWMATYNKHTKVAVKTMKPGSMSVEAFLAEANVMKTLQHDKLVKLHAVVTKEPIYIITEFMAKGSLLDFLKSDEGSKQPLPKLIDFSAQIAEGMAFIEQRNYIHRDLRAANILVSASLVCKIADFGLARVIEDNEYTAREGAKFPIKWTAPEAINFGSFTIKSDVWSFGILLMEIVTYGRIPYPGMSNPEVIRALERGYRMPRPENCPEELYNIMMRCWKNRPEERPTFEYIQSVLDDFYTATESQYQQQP
RanGTP-Impb inh: inhibitors of RanGTP-importin-beta interaction, primary screen, biochemical, FRET, CFP-Ran, YFP-importin-beta, homogeneous; inhibition, % (test concentration not listed); cell-free CFP-Ran/YFP-importin-beta FRET ratio; 1.1% of 300,000 active; AID 2216;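 active = more than half of the replicate wells show a fall in the fluorescence ratio signal beyond about 16%, limit read from the data, passing the limit was not always enough; inconclusive = exactly half of the replicate wells pass the set limit; inactive = fewer than half of replicates pass the limit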
Runt-CBFb FRET: blocks binding of human RUNX1 Runt domain to CBFb | Q01196+Q13951 | Cerulean-Runt/Venus-CBFb FRET ratio 530/480, 1 h | inhibition, % at 20 µM | 0.46% of 220,000 active;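 active = inhibition over about 50% at 20 µM in the single-dose screen, limit read from the data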
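test system = Cerulean-Runt domain fusion protein, energy donor | probe or stimulus = Venus-CBFb binding partner, 100 nM | incubation = two 1 h room-temperature incubations shielded from light | detection = fluorescence energy transfer, 422 nm excitation, 530/480 nm emission | measure = loss of energy transfer signal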
Tb hexokinase: blocks Trypanosoma brucei hexokinase 1 activity; recombinant TbHK1, G6PDH-coupled NADH A340; inhibition, % at 10 µM; 0.11% of 220,000 active; AID 1430;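 active = inhibition of 50% or more in the single-dose primary screen; inactive = inhibition below 50%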
Runt-SMMHC FRET: blocks binding of human RUNX1 Runt domain to CBFb-SMMHC; Q01196+Q13951; Cerulean-Runt/Venus-CBFb-SMMHC FRET ratio 530/480, 1 h; inhibition, % at 20 µM; 0.74% of 220,000 active;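 active = mean inhibition across duplicate retests at 20 µM reaching about 50%, limit read from the data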;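 also: inhibitors lower the FRET ratio by blocking Runt binding to CBFb-SMMHC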
A number is an active result; . = inactive; ? = inconclusive; / = not tested or not shown; [ ] = remark or other dose. An excerpt weighted towards active compounds, which were near 2.2% of everything screened.

SMILES	14-3-3 Bad PPI	Hck-Nef inh	RanGTP-Impb inh	Runt-CBFb FRET	Tb hexokinase	Runt-SMMHC FRET
Cc1cccc(C)c1NC(=O)/C(C#N)=C/c1ccc(-c2ccc(C(=O)O)cc2)o1	/	/	37	/	/	/
CC1(c2ccc([N+](=O)[O-])c(CS(=O)(=O)c3ccccc3)c2)OCCO1	.	.	.	.	.	.
Cc1cc(C)c(C#N)c(SCc2nc3ccccc3[nH]2)n1	.	.	19	.	.	.
C/C(=N\Nc1ccc(C)c(Cl)c1)c1cccnc1	/	/	.	/	/	/
CCOc1ccc(N2C(=O)S/C(=C\c3ccc(O)c(OC)c3)C2=O)cc1	.	.	.	.	.	.
OCCN(CCO)Cc1ccc(Br)cc1	.	.	.	.	.	.
COc1ccc(OC)c(NC(=O)CSc2nnc(N)s2)c1	.	.	.	.	.	.
COc1cccc2sc3ccc(C#CC4(O)CCCCC4)cc3c(=O)c12	/	/	49	/	/	/
COCOc1ccc(/C=C2/Oc3cc(OCOC)cc(OCOC)c3C2=O)c(OCOC)c1	/	/	104	/	/	/
CC(C)c1ccc(CNc2nc3nc4c(c(=O)n3[nH]2)CCC4)cc1	.	.	.	.	.	.
Oc1c(CN2CCN(c3ccccc3)CC2)cc(Br)c2cccnc12	.	.	.	.	.	.
OCCCN=c1cc(-c2ccccc2)oc2ccc(Cl)cc12	193[fluorescence artefact?]	.	.	.	.	.
CCCCc1nc2cc(C(=O)N3CCN(c4nc(C)cnc4C)CC3)ccc2o1	/	/	.	/	/	/
CSc1nc(NCC(C)C)c2c3c(sc2n1)CN(C)CC3	.	.	17	.	.	.
CC(=O)c1c(C)nc(-c2ccc(Cl)cc2)nc1N=CN(C)C	84	.	.	.	.	.
CCn1nc(NC(=O)CC(C)C)c2cc3ccc(C)cc3nc21	/	/	.	/	/	/
COc1ccc(CC(=O)OCC(=O)NC(=O)NC2CCCCC2)cc1	.	.	.	.	.	.
COc1ccc([N+](=O)[O-])cc1NC(=S)NC(C)=O	.	.	.	.	.	.
O=C1NC(=Nc2ccc(O)cc2)S/C1=C\C=C\c1ccco1	.	94	.	.	.	.
CCOC(=O)c1cc2c(=O)n3ccccc3nc2n(CCCOC)c1=NC(=O)c1ccncc1	.	.	.	65	.	92
CCOC(=O)CC(=O)CSc1nc2c(cc1C#N)CCCCCC2	.	/	.	.	/	50
Cc1cccn2c(=O)c3cc(C(=O)NCC4CCCO4)c(=N)n(Cc4cccnc4)c3nc12 (stereo not given)	.	118.5	/	.	.	57.4
CCc1cc2c(=O)nc3n(c2s1)Cc1ccccc1/C3=C(/O)c1ccccc1Cl	.	.	.	.	.	57
Clc1ccc(CNc2nc(CN3CCOCC3)nc3scc(-c4ccccc4)c23)cc1	.	.	.	.	.	.
CCOC(=O)C1=C(C)NC2=C(C(=O)CC(C)(C)C2)C1c1cccc(C)n1 (stereo not given)	.	.	?	.	.	88
SMILES	14-3-3 Bad PPI	Hck-Nef inh	RanGTP-Impb inh	Runt-CBFb FRET	Tb hexokinase	Runt-SMMHC FRET
Cc1ccc(S(=O)(=O)N2CCN(C(=O)c3ccc(N4CCCCC4)c([N+](=O)[O-])c3)CC2)cc1	/	/	.	/	/	/
Cc1ccccc1CNC(=O)C(=O)NCCC1CCCCN1S(=O)(=O)c1ccccc1 (stereo not given)	/	/	.	/	/	/
CC(C)N1CCC2(CC1)C(C#N)=C(N)NC(S)=C2C#N	.	.	.	.	.	64
COc1ccccc1/C=C(/NC(=O)c1ccc(Cl)cc1Cl)C(=O)O	85	.	.	.	.	.
O=C(Nc1sc2c(c1C(=O)NC1CCCCC1)CCC2)c1ccco1	.	.	56	.	.	.
CN1/C(=C\C=N\O)C(C)(C)c2ccccc21	.	.	.	.	.	.
COC(=O)c1cc(NC(=O)Cc2cccs2)cc(C(=O)OC)c1	/	/	.	/	/	/
Cc1c(C(=O)NCCN(C)C)oc2ccc(S(=O)(=O)N3CCC4(CC3)OCCO4)cc12	/	/	22.5	/	/	/
CCN1C=CC2=C(C#N)C(N)C(C#N)(C#N)C(c3ccccc3C(F)(F)F)C2C1 (stereo not given)	.	.	58	76	.	83
CC(=O)COc1ccc2c3c(c(=O)oc2c1C)CCCCC3	.	.	?	.	.	.
Cc1ccc(Cn2c(=O)c3ccccc3n3nc(C)cc23)cc1	.	.	.	.	.	.
CCOC(=O)C1CCCN(c2nc(C)nc3c2oc2ccccc23)C1 (stereo not given)	83	.	.	.	.	.
NC(=O)c1ncn([C@@H]2O[C@H](CO)[C@@H](O)[C@H]2O)c1O	.	.	.	.	.	.
O=C(CCc1nnc(C2(c3ccc(Cl)cc3)CCC2)o1)N1CCCC(O)C1 (stereo not given)	/	/	.	/	/	/
Cc1ccc(S(=O)(=O)n2cnc3cc([N+](=O)[O-])ccc32)cc1C	71	.	.	.	.	.
CCc1nc(N)c(C#N)c(-c2cccnc2)c1C	.	.	/	.	.	.
Cc1cccn2c(=O)c(/C=C(\C#N)C(=O)NCc3ccco3)c(N3CCC(C(N)=O)CC3)nc12	.	.	.	71	.	/
N#Cc1c(C(F)(F)F)cc(=O)[nH]c1SCC(=O)O	.	.	.	.	.	.
N#CC1=C(N)C(C#N)(C#N)[C@H](c2ccncc2)[C@H]2CC3(CC=C12)OCCO3	.	.	.	.	.	.
Cc1ccc(-c2cc(-c3ccc(Cl)cc3)c(C#N)c(N)n2)o1	.	.	15.8	.	.	.
CCC(=O)Nc1ccccc1C(=O)OCC(=O)c1cccc2ccccc12	85[fluorescence artefact?]	.	.	.	.	.
O=c1c(C=NCCCO)c(-c2ccccc2)[nH]n1-c1nc2ccccc2s1	71.0	.	.	.	.	.
COc1ccc(CNC(=O)c2c(N)n(CCCN3CCOCC3)c3nc4ccccc4nc23)cc1	.	.	97	.	.	81
CN(C)c1ccc(C=NCCC2(O)CCOC(C)(C)C2)cc1 (stereo not given)	.	.	?	.	.	.
O=C(NC1CCCC1)C(c1cccnc1)N(Cc1ccccc1)C(=O)c1csnn1 (stereo not given)	/	/	.	/	/	/
CCN1CCc2c(C#N)c(N3CCOCC3)nc(NCCO)c2C1	.	.	54.3	.	.	62.5
Cc1ccc(-c2cc(C(=O)N/N=C\c3cnn(C)c3C)c3ccccc3n2)cc1C	.	.	.	.	.	.
N#Cc1c(N)nc2c3c(sc(=N)c2c1N)NC(=O)CC3c1ccccc1 (stereo not given)	.	.	119	.	.	.

High-throughput results (PubChem)
